The values that follow come from publication PMC11303703 (Scientific Reports, 2024).

One series has as its system P. falciparum W2. To be noted: read-out: IC50 against P. falciparum W2; cultured malaria parasites; cited from earlier work.
Another series relates to falcipain-2. The settings on record: read-out: IC50 against falcipain-2; cited from earlier work.
The nature of series [1]: DPPH radical scavenging assay. To be noted: 37 °C, 30 min, 517 nm, n = 3. A digest of the protocol:
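Ethanolic DPPH (300 µM before mixing) was combined with test solution (0.5 mg/mL before mixing) and held at 37 °C for 30 min, then read at 517 nm. % radical scavenging was taken relative to a DMSO control. IC50 is the concentration removing 50% of the initial DPPH, fitted by kinetics software. N-acetyl-L-cysteine standard; 3 replicates.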

The nature of another series: Cytotoxicity assay. It counts as cell-based. The settings on record: human, HeLa cells. A digest of the protocol: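 HeLa cells grown in DMEM with 5 mM L-glutamine, 10% FBS and penicillin/streptomycin/fungizone, then exposed to the test agent for 24 h in 96-well plates. A resazurin reagent was added and the resorufin formed by surviving cells was read by fluorescence (Ex 560/Em 590). Triplicate wells; emetine as positive control.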

A further series deals with HIV-1 IN. To be noted: by chelating the active site Mg2+ cofactor; cited from earlier work.
The next series has as its system T.b. brucei. The series is described as follows: Trypanosoma brucei assay. Format: cell-based. To be noted: 48 h, read-out: Antitrypanosomal IC50. A digest of the protocol: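 In vitro T. b. brucei cultures in 96-well plates were exposed to the test agent for 48 h; the extract was screened at 25 µg/mL unless otherwise stated. Surviving parasites were counted by adding a resazurin reagent and reading resorufin fluorescence (Ex 560/Em 590). Pentamidine reference; triplicate wells; IC50 from dose-response data.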

In the next series the test system is Trypanosoma brucei. The settings on record: cited from earlier work.

For `O=C(O)c1c(O)ccc(O)c1O` [2,3,6-trihydroxy benzoic acid], the IC50 (commonly the point on the concentration scale where inhibition reaches its midpoint) was 16.5 ± 0.47 µM in the series with P. falciparum W2 and 35.4 ± 22.4 µM with falcipain-2.
On to `COC(=O)c1c(O)ccc(O)c1O` [2,3,6-trihydroxy methyl benzoate], for which the IC50 with P. falciparum W2 was 13 ± 1.63 µM; with falcipain-2, 6.09 ± 0.87 µM.
In the case of `CC(=O)N[C@@H](CS)C(=O)O` [N-acetyl-L-cysteine], in series [1], the “Antioxidant IC50” value is 14.1 ± 0.1 µg/mL.
The molecule `CC[C@H]1CN2CCc3cc(OC)c(OC)cc3[C@@H]2C[C@@H]1C[C@H]1NCCc2cc(OC)c(OC)cc21` [emetine] displayed an IC50 at 24 h in “Cytotoxicity assay” of 0.045 ± 0.01 µM.
Regarding `COC(=O)c1cc(O)c(O)c(O)c1` [methyl gallate, Methyl gallate], in the series on HIV-1 IN, the “HIV-1 IN inhibition” value is given as “inhibits HIV-1 IN”.
On to `N=C(N)c1ccc(OCCCCCOc2ccc(C(=N)N)cc2)cc1` [pentamidine], for which, in the series on T.b. brucei, the IC50 was 0.000782 ± 6e-06 µM.
As for epigallocatechin-3-gallate, the “activity against Trypanosoma brucei” value in the series on Trypanosoma brucei is reported as “active against Trypanosoma brucei”.
